# Assays:
# [1] = tested on: Haemophilus influenzae; test: In vitro antimicrobial activity against Haemophilus influenzae.; assay type: functional
# [2] = tested on: Staphylococcus aureus; test: In vitro antimicrobial activity against Staphylococcus aureus X1; assay type: functional
# [3] = tested on: Streptococcus pyogenes; test: In vivo effective dose against experimental infections in rodent caused by Streptococcus pyogenes C203 when administered subcutaneously; assay type: functional; settings: sc
# [4] = tested on: Streptococcus pneumoniae; test: In vitro antimicrobial activity against Streptococcus pneumoniae; assay type: functional
# [5] = tested on: Staphylococcus epidermidis; test: In vitro antimicrobial activity against Staphylococcus epidermidis EPI1; assay type: functional
# [6] = tested on: Enterococcus faecium; test: In vitro antimicrobial activity against Streptococcus faecium X66; assay type: functional, streptococcus fae-cium
# [7] = tested on: Streptococcus pyogenes; test: In vitro antimicrobial activity against Streptococcus pyogenes C203; assay type: functional
# [8] = tested on: Streptococcus pyogenes; test: In vivo effective dose against experimental infections in rodent caused by Streptococcus pyogenes C203 when administered orally; assay type: functional; settings: po
# [9] = tested on: Bacteroides fragilis; test: In vitro antimicrobial activity against anaerobic bacteria bacteroides fragilis 111; assay type: functional
# [10] = tested on: Bacteroides fragilis; test: In vitro antimicrobial activity against anaerobic bacteria bacteroides fragilis 1877; assay type: functional
# [11] = tested on: Bacteroides fragilis; test: In vitro antimicrobial activity against anaerobic bacteria bacteroides fragilis 1936B,; assay type: functional
# [12] = tested on: Eikenella corrodens; test: In vitro antimicrobial activity against anaerobic bacteria bacteroides corrodens 1874; assay type: functional
# [13] = tested on: Phocaeicola vulgatus; test: In vitro antimicrobial activity against anaerobic bacteria bacteroides vulgatus 1211; assay type: functional
# [14] = tested on: Prevotella melaninogenica; test: In vitro antimicrobial activity against anaerobic bacteria bacteroides melaninogenicus 1856,; assay type: functional
# [15] = tested on: Bacteroides thetaiotaomicron; test: In vitro antimicrobial activity against anaerobic bacteria bacteroides thetaiotaomicron 1438; assay type: functional
# [16] = tested on: Clostridioides difficile; test: In vitro antimicrobial activity against anaerobic bacteria Clostridium difficile 2994; assay type: functional
# [17] = tested on: Clostridium perfringens; test: In vitro antimicrobial activity against anaerobic bacteria clostridium perfringens 81,; assay type: functional
# [18] = tested on: Clostridium septicum; test: In vitro antimicrobial activity against anaerobic bacteria clostridium septicum 1128; assay type: functional
# [19] = tested on: Chlamydia trachomatis; test: In vitro antimicrobial activity against chlamydia trachomatis.; assay type: functional
# [20] = tested on: Collinsella aerofaciens; test: In vitro antimicrobial activity against anaerobic bacteria aerofaciens 1235; assay type: functional
# [21] = tested on: Fusobacterium; test: In vitro antimicrobial activity against anaerobic bacteria fusobacterium symbiosum 1470; assay type: functional
# [22] = tested on: Haemophilus influenzae; test: In vitro antimicrobial activity against aerobic bacteria Haemophilus influenzae 76; assay type: functional
# [23] = tested on: Haemophilus influenzae; test: In vitro antimicrobial activity against aerobic bacteria Haemophilus influenzae MX366,; assay type: functional
# [24] = tested on: Haemophilus parainfluenzae; test: In vitro antimicrobial activity against aerobic bacteria Haemophilus parainfluenzae 9796; assay type: functional
# [25] = tested on: Mus musculus; test: Peripheral plasma levels in mice after oral administration of 50 mg/kg dose for 2 hr; assay type: functional, organism-based; design: dose 50 mg/kg
# Method in brief: (§1)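 Mice were given the compound orally and sampled for peripheral plasma at each time point. Plasma was assayed microbiologically against Micrococcus luteus seeded in Antibiotic Medium 1. Inhibition zone sizes were read, and concentrations were calculated from each compound's own standard curve. Each value is the mean of five mice per time point.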
# [26] = tested on: Mus musculus; test: Peripheral plasma levels in mice after oral administration of 50 mg/kg dose for 4 hr; assay type: functional, organism-based; design: dose 50 mg/kg; method in brief: as §1
# [27] = tested on: Mus musculus; test: Peripheral plasma levels in mice after oral administration of 100 mg/kg dose for 4 hr; assay type: functional, organism-based; design: dose 100 mg/kg; method in brief: as §1
# [28] = tested on: Mus musculus; test: Peripheral plasma levels in mice after oral administration of 50 mg/kg dose for 0.25 hr; assay type: functional, organism-based; design: dose 50 mg/kg; method in brief: as §1
# [29] = tested on: Mus musculus; test: Peripheral plasma levels in mice after oral administration of 100 mg/kg dose for 0.25 hr; assay type: functional, organism-based; design: dose 100 mg/kg; method in brief: as §1
# [30] = tested on: Mus musculus; test: Peripheral plasma levels in mice after oral administration of 100 mg/kg dose for 0.5 hr; assay type: functional, organism-based; design: dose 100 mg/kg; method in brief: as §1
# [31] = tested on: Mus musculus; test: Peripheral plasma levels in mice after oral administration of 100 mg/kg dose for 1 hr; assay type: functional, organism-based; design: dose 100 mg/kg; method in brief: as §1
# [32] = tested on: Mus musculus; test: Peripheral plasma levels in mice after oral administration of 100 mg/kg dose for 2 hr; assay type: functional, organism-based; design: dose 100 mg/kg; method in brief: as §1
# [33] = tested on: Mus musculus; test: Peripheral plasma levels in mice after oral administration of 50 mg/kg dose for 1 hr; assay type: functional, organism-based; design: dose 50 mg/kg; method in brief: as §1
# [34] = In vitro antimicrobial activity against anaerobic bacteria peptostreptococcus intermedius 1264; assay type: functional
# [35] = tested on: Peptoniphilus asaccharolyticus; test: In vitro antimicrobial activity against anaerobic bacteria peptococcus asaccharolyticus 1302; assay type: functional
# [36] = tested on: Anaerococcus prevotii; test: In vitro antimicrobial activity against anaerobic bacteria peptococcus prevoti 1281; assay type: functional
# [37] = tested on: Cutibacterium acnes; test: In vitro antimicrobial activity against anaerobic bacteria propionibacterium acnes 79; assay type: functional
# [38] = tested on: Streptococcus; test: In vitro antimicrobial activity against aerobic bacteria Streptococcus B 14; assay type: functional
# [39] = tested on: Streptococcus; test: In vitro antimicrobial activity against aerobic bacteria Streptococcus D 8043; assay type: functional
# [40] = tested on: Streptococcus; test: In vitro antimicrobial activity against aerobic bacteria Streptococcus D 9960; assay type: functional
# [41] = tested on: Staphylococcus epidermidis; test: In vitro antimicrobial activity against aerobic bacteria Streptococcus epi 270; assay type: functional
# [42] = tested on: Staphylococcus aureus; test: In vitro antimicrobial activity against aerobic bacteria Staphylococcus aureus 513E; assay type: functional
# [43] = tested on: Staphylococcus aureus; test: In vitro antimicrobial activity against aerobic bacteria Staphylococcus aureus V140,; assay type: functional
# [44] = tested on: Staphylococcus aureus; test: In vitro antimicrobial activity against aerobic bacteria Staphylococcus aureus V41; assay type: functional
# [45] = tested on: Staphylococcus aureus; test: In vitro antimicrobial activity against aerobic bacteria Staphylococcus aureus X400; assay type: functional
# [46] = tested on: Streptococcus pneumoniae; test: In vivo effective dose against experimental infections in mice Streptococcus pneumoniae administered sc; assay type: functional
# [47] = tested on: Streptococcus pneumoniae; test: In vivo effective dose against experimental infections in mice Streptococcus pneumoniae park when administered orally; assay type: functional; settings: po
# [48] = tested on: Streptococcus pneumoniae; test: In vitro antimicrobial activity against aerobic bacteria Streptococcus pneumoniae B1-438; assay type: functional, streptococcus pneum
# [49] = tested on: Staphylococcus epidermidis; test: In vitro antimicrobial activity against aerobic bacteria Streptococcus epi 222; assay type: functional
# [50] = tested on: Streptococcus; test: In vitro antimicrobial activity against aerobic bacteria Streptococcus B 5; assay type: functional
# [51] = tested on: Staphylococcus aureus; test: In vitro antimicrobial activity against aerobic bacteria Staphylococcus aureus V135; assay type: functional
# [52] = tested on: Haemophilus influenzae; test: In vitro antimicrobial activity against aerobic bacteria Haemophilus influenzae 465; assay type: functional
# [53] = tested on: Prevotella melaninogenica; test: In vitro antimicrobial activity against anaerobic bacteria bacteroides melaninogenicus 2736; assay type: functional
# [54] = tested on: Fusobacterium necrophorum; test: In vitro antimicrobial activity against anaerobic bacteria usobacterium necrophorum 6054A; assay type: functional
# [55] = tested on: Mus musculus; test: Peripheral plasma levels in mice after oral administration of 50 mg/kg dose for 0.5 hr; assay type: functional, organism-based; design: dose 50 mg/kg; method in brief: as §1
# [56] = tested on: Streptococcus; test: In vitro antimicrobial activity against aerobic bacteria Streptococcus D 2041; assay type: functional
# [57] = tested on: Peptostreptococcus anaerobius; test: In vitro antimicrobial activity against anaerobic bacteria eubacterium peptostreptococcus anaerobius 1428,; assay type: functional
smiles,measurement,setting,value
CC[C@H]1OC(=O)C[C@@H](O)[C@H](C)[C@@H](O[C@@H]2O[C@H](C)[C@@H](O[C@H]3C[C@@](C)(O)[C@@H](O)[C@H](C)O3)[C@H](N(C)C)[C@H]2O)[C@@H](CCO)C[C@@H](C)C(=O)/C=C/C(C)=C/[C@@H]1CO[C@@H]1O[C@H](C)[C@@H](O)[C@@H](O)[C@H]1OC,MIC,[1],> 128 µg/mL
same,MIC,[2],16 µg/mL
same,ED50,[3],> 10 mg/kg
same,MIC,[4],32 µg/mL
same,MIC,[5],4 µg/mL
same,MIC,[6],128 µg/mL
same,MIC,[7],4 µg/mL
same,ED50,[8],> 100 mg/kg
CC[C@H]1OC(=O)C[C@@H](O)[C@H](C)[C@@H](O[C@@H]2O[C@H](C)[C@@H](O)[C@H](N(C)C)[C@H]2O)[C@@H](CCOc2ccc(C(=O)c3ccccc3)cc2)C[C@@H](C)C(=O)/C=C/C(C)=C/[C@@H]1CO[C@@H]1O[C@H](C)[C@@H](O)[C@@H](OC)[C@H]1OC,MIC,[9],2 µg/mL
same,MIC,[10],2 µg/mL
same,MIC,[11],4 µg/mL
same,MIC,[12],2 µg/mL
same,MIC,[13],< 0.5 µg/mL
same,MIC,[14],< 0.5 µg/mL
same,MIC,[15],4 µg/mL
same,MIC,[16],< 0.5 µg/mL
same,MIC,[17],< 0.5 µg/mL
same,MIC,[18],< 0.5 µg/mL
same,MIC,[19],> 2 µg/mL
same,MIC,[20],< 0.5 µg/mL
same,MIC,[21],2 µg/mL
same,MIC,[22],16 µg/mL
same,MIC,[23],16 µg/mL
same,MIC,[1],16 µg/mL
same,MIC,[24],32 µg/mL
same,Concentration,[25],1.8 µg/mL
same,Concentration,[26],0.8 µg/mL
same,Concentration,[27],1.2 µg/mL
same,Concentration,[28],0.1 µg/mL
same,Concentration,[29],1.3 µg/mL
same,Concentration,[30],1.1 µg/mL
same,Concentration,[31],2.3 µg/mL
same,Concentration,[32],2 µg/mL
same,Concentration,[33],0.1 µg/mL
same,MIC,[34],< 0.5 µg/mL
same,MIC,[35],< 0.5 µg/mL
same,MIC,[36],2 µg/mL
same,MIC,[37],< 0.5 µg/mL
same,MIC,[38],1 µg/mL
same,MIC,[39],0.25 µg/mL
same,MIC,[40],0.5 µg/mL
same,MIC,[41],> 128 µg/mL
same,MIC,[2],0.25 µg/mL
same,MIC,[42],0.25 µg/mL
same,MIC,[43],0.5 µg/mL
same,MIC,[44],0.25 µg/mL
same,MIC,[45],0.25 µg/mL
same,ED50,[46],> 20 mg/kg
same,ED50,[47],> 50 mg/kg
same,MIC,[48],128 µg/mL
same,MIC,[5],0.25 µg/mL
same,MIC,[49],0.12 µg/mL
same,MIC,[6],0.25 µg/mL
same,MIC,[50],1 µg/mL
same,MIC,[51],0.5 µg/mL
same,MIC,[52],32 µg/mL
same,MIC,[53],2 µg/mL
same,MIC,[54],4 µg/mL
same,Concentration,[55],0.4 µg/mL
same,MIC,[56],0.5 µg/mL
same,MIC,[57],< 0.5 µg/mL
